“Also recorded” adds a separate entry of the source.
Assays:
[1] = test system: p53 acetylation at lysine 382; experiment: Western blot on MCF-7 cells, p53 acetylation at lysine 382; assay type: cell-based; settings: 24 h, 50 μM (Fig. 3)
[2] = test system: MCF-7 breast carcinoma cell line; assay type: cell-based; settings: MCF-7 cells, 50 μM, 24 h
acetyl-α-tubulin = experiment: Western blot on MCF-7 cells, acetylation status of α-tubulin; assay type: cell-based; settings: 24 h; for acetyl-α-tubulin accumulation: 50 μM, comparison of SIRT inhibitors (Fig. 3)
How it was run: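 MCF-7 cells exposed 24 h to test compound at increasing concentrations […]. Acetylation of α-tubulin (SIRT2 biomarker) and of histone H3-K9 (SIRT1 biomarker) monitored in parallel.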

SIRT2 = molecular target: T1, SIRT2 (Homo sapiens, UniProt Q8IXJ6); experiment: in vitro enzymatic fluorimetric assay, SIRT2 inhibitory activity; assay type: biochemical; settings: for selectivity for SIRT2 over SIRT1: in vitro
T1 sequence (Q8IXJ6 1-389): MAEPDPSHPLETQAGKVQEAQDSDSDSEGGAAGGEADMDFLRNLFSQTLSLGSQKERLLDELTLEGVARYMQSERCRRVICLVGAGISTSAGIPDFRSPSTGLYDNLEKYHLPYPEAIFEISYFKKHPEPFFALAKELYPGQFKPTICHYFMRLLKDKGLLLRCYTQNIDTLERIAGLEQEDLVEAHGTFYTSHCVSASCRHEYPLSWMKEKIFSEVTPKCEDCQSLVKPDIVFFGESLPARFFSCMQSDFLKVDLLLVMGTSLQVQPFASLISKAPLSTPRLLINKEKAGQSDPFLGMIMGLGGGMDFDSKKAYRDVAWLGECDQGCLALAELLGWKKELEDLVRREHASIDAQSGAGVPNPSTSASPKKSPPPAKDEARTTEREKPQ

H3-K9 acetylation = experiment: Western blot on MCF-7 cells, acetylation status of H3-K9; assay type: cell-based; settings: 24 h, concentrations up to 50 μM
[3] = test system: pRb phosphorylation at Ser807/Ser811; experiment: Western blot on MCF-7 cells, pRb phosphorylation; assay type: cell-based; settings: 24 h, 50 μM
MCF-7 cells = experiment: proliferative analysis / cell viability assay on MCF-7 cells; assay type: cell-based; settings: 30 μM, 0-72 h

O=C(Nc1cccc(Br)c1)c1cccc(S(=O)(=O)N2CCCCCC2)c1 [AK-7] was tested, and the “p53 acetylation at lysine 382” value [1] was “moderately induce p53 acetylation at lysine 382”, the “cell cycle phase in which cells accumulate” value (from here on “cell cycle phase”) [2] was “increase in cells primarily in G2/M phase” and the acetyl-α-tubulin accumulation (acetyl-α-tubulin) was “no significant effect”.

NC(=O)c1ccc2c(c1)CCc1cc([N+](=O)[O-])ccc1N2 [Compound 8] was tested, and the “selectivity for SIRT2 over SIRT1” value (SIRT2) was “more than 30 fold”, the “acetylation levels of H3-K9” value (H3-K9 acetylation) was “without increasing the acetylation levels of H3-K9” and the “cell cycle phase” value [2] was “high number of cells to accumulate at G2/M phase”. The acetyl-α-tubulin accumulation (acetyl-α-tubulin) was “substantial accumulation of acetyl-α-tubulin”, the “acetylation of α-tubulin” value (acetyl-α-tubulin; concentrations up to 50 μM) was “induce hyperacetylation of α-tubulin” and the “pRb phosphorylation at Ser807/Ser811” value [3] was “impede pRb phosphorylation at Ser807/Ser811”. For the same compound, the antiproliferative effect (MCF-7 cells) was “antiproliferative activity; also recorded: abolished cell proliferation completely”.

For CC(C)(C)NS(=O)(=O)c1ccc2c(c1)Nc1ccccc1CC2 [Compound 20], the “selectivity for SIRT2 over SIRT1” value (SIRT2) was “more than 30 fold”.

CN1c2ccc(C(N)=O)cc2CCc2cc([N+](=O)[O-])ccc21 [Compound 29] was tested, and the “loss of SIRT2 potency relative to compound 8” value (SIRT2; N-methyl derivative vs 8) was 4 fold.

In the case of NC(=O)C1CCCc2c1[nH]c1ccc(Cl)cc21 (stereo not drawn) [EX-527], the “cell cycle phase” value [2] is reported as “accumulate predominantly in G1” and the “reduction of cell proliferation relative to DMSO vehicle control” value (MCF-7 cells) is reported as “approximately 50%”.

CC(C(=O)Nc1cccc(/N=C/c2c(O)ccc3ccccc23)c1)c1ccccc1 (stereo not drawn) [Salermide] was tested, and the “p53 acetylation at lysine 382” value [1] was “moderately induce p53 acetylation at lysine 382”, the “cell cycle phase” value [2] was “increase in cells primarily in G2/M phase” and the acetyl-α-tubulin accumulation (acetyl-α-tubulin) was “slight increase in acetyl-α-tubulin”. The antiproliferative effect (MCF-7 cells) was “abolished cell proliferation completely”.

CC(NC(=O)c1ccccc1/N=C/c1c(O)ccc2ccccc12)c1ccccc1 (stereo not drawn) [Sirtinol] was tested, and the “p53 acetylation at lysine 382” value [1] was “moderately induce p53 acetylation at lysine 382”, the “cell cycle phase” value [2] was “accumulate predominantly in G1” and the acetyl-α-tubulin accumulation (acetyl-α-tubulin) was “no significant effect”.
